In ChEMBL document CHEMBL1148762, “Lysosome and HER3 (ErbB3) selective anticancer agent kahalalide F: semisynthetic modifications and antifungal lead-exploration studies” (J Med Chem, 2007):
Converted amounts (≈) assume the structure as drawn. The source made the active and inactive calls. The calls are words filed in the database; no cut-off is given here.

Key:
Fusarium proliferatum [1] = assay: Fungistatic activity against Fusarium proliferatum at 30 uM after 72 hrs by microtiter plate assay; format: functional, organism-based
Procedure, shortened: (§1)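 Conidia come from 7-day potato dextrose agar cultures, filtered and set photometrically (625 nm) to 3 × 10^5 conidia/mL. They are exposed to compound at 30 µM in 96-well microdilution broth at 24 ± 1 °C under a 12 h photoperiod. After 72 h, 20 µL per well is subcultured on drug-free potato dextrose agar at 28 °C for 3 days. No regrowth is scored fungicidal; regrowth is scored fungistatic.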

Fusarium solani [2] = assay: Fungicidal activity against Fusarium solani at 30 uM after 72 hrs by microtiter assay; format: functional, organism-based
Procedure, shortened: (§2)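 After 72 h of microtiter broth exposure at 30 µM, 20 µL from each well was plated onto compound-free potato dextrose agar and incubated 3 days at 28 °C. No regrowth was scored fungicidal; regrowth was scored fungistatic.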

Fusarium oxysporum [3] = assay: Fungicidal activity against Fusarium oxysporum at 30 uM after 72 hrs by microtiter plate assay; format: functional, organism-based; procedure, shortened: as §2
SK-OV-3 = assay: Cytotoxicity against human SK-OV3 cells; format: functional
Procedure, shortened: (§3)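 NCI Developmental Therapeutics Program cell panel. GI50 is the concentration that reduces growth of treated cells to half that of untreated controls. TGI is the concentration that completely halts growth.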

ACHN = assay: Cytotoxicity against human ACHN cells; format: functional; procedure, shortened: as §3
PC-3 = assay: Cytotoxicity against human PC3 cells; format: functional; procedure, shortened: as §3
DU-145 = assay: Cytotoxicity against human DU145 cells; format: functional; procedure, shortened: as §3
T47D = assay: Cytotoxicity against human T47D cells; format: functional; procedure, shortened: as §3
Hs-578T = assay: Cytotoxicity against human HS578T cells; format: functional; procedure, shortened: as §3
Fusarium proliferatum [4] = assay: Antimicrobial activity against Fusarium proliferatum at 0.3 uM after 72 hrs by microtiter assay; format: functional
Procedure, shortened: (§4)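 96-well microdilution broth assay with conidia (3 × 10^5 conidia/mL, harvested from 7-day PDA cultures and filtered) against F. oxysporum, F. proliferatum and F. solani at 0.3, 3 and 30 µM. Plates were held at 24 ± 1 °C under a 12 h photoperiod. Growth was read at 620 nm at 24, 48 and 72 h and reported as percent inhibition from mean absorbance with standard error.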

Fusarium proliferatum [5] = assay: Antimicrobial activity against Fusarium proliferatum at 3 uM after 48 hrs by microtiter assay; format: functional; procedure, shortened: as §4
Fusarium proliferatum [6] = assay: Antimicrobial activity against Fusarium proliferatum at 3 uM after 72 hrs by microtiter assay; format: functional; procedure, shortened: as §4
Aspergillus fumigatus = assay: Antimicrobial activity against Aspergillus fumigatus ATCC 90906; format: functional, organism-based
Cryptococcus neoformans = assay: Antimicrobial activity against Cryptococcus neoformans ATCC 90113; format: functional, organism-based
Fusarium proliferatum [7] = assay: Antimicrobial activity against Fusarium proliferatum at 0.3 uM after 48 hrs by microtiter assay; format: functional; procedure, shortened: as §4
Candida albicans = assay: Antimicrobial activity against Candida albicans ATCC 90028; format: functional, organism-based
[8] = test system: Mycobacterium intracellulare; assay: Antimicrobial activity against Mycobacterium intracellular ATCC 23068; format: functional, organism-based
Leishmania donovani = assay: Antiparasitic activity against Leishmania donovani; format: functional, organism-based
[9] = test system: Mycobacterium tuberculosis; assay: Antibacterial activity against Mycobacterium tuberculosis H37Rv at 16 ug/mL by micro plate alamar blue assay; format: functional
Procedure, shortened: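 M. tuberculosis H37Rv ATCC 27294 grown in BACTEC 12B medium; microplate Alamar blue assay (MABA). Primary screen at a single concentration of 16 µg/mL, read as percent inhibition.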

[10] = test system: Mycobacterium tuberculosis; assay: Antibacterial activity against Mycobacterium tuberculosis H37Rv by micro plate alamar blue assay; format: functional
Fusarium oxysporum [11] = assay: Antimicrobial activity against Fusarium oxysporum at 0.3 uM after 48 hrs by microtiter assay; format: functional; procedure, shortened: as §4
Fusarium oxysporum [12] = assay: Antimicrobial activity against Fusarium oxysporum at 0.3 uM after 72 hrs by microtiter assay; format: functional; procedure, shortened: as §4
Fusarium solani [13] = assay: Antimicrobial activity against Fusarium solani at 0.3 uM after 48 hrs by microtiter assay; format: functional; procedure, shortened: as §4
Fusarium solani [14] = assay: Antimicrobial activity against Fusarium solani at 0.3 uM after 72 hrs by microtiter assay; format: functional; procedure, shortened: as §4
Fusarium oxysporum [15] = assay: Antimicrobial activity against Fusarium oxysporum at 3 uM after 48 hrs by microtiter assay; format: functional; procedure, shortened: as §4
Fusarium oxysporum [16] = assay: Antimicrobial activity against Fusarium oxysporum at 3 uM after 72 hrs by microtiter assay; format: functional; procedure, shortened: as §4
Fusarium solani [17] = assay: Antimicrobial activity against Fusarium solani at 3 uM after 48 hrs by microtiter assay; format: functional; procedure, shortened: as §4
Fusarium solani [18] = assay: Antimicrobial activity against Fusarium solani at 3 uM after 72 hrs by microtiter assay; format: functional; procedure, shortened: as §4
Fusarium oxysporum [19] = assay: Antimicrobial activity against Fusarium oxysporum at 30 uM after 48 hrs by microtiter assay; format: functional; procedure, shortened: as §4
Fusarium oxysporum [20] = assay: Antimicrobial activity against Fusarium oxysporum at 30 uM after 72 hrs by microtiter assay; format: functional; procedure, shortened: as §4
Fusarium solani [21] = assay: Antimicrobial activity against Fusarium solani at 30 uM after 48 hrs by microtiter assay; format: functional; procedure, shortened: as §4
Fusarium solani [22] = assay: Antimicrobial activity against Fusarium solani at 30 uM after 72 hrs by microtiter assay; format: functional; procedure, shortened: as §4
A549 = assay: Cytotoxicity against human A549 cells; format: functional; procedure, shortened: as §3
NCI-H322M = assay: Cytotoxicity against human NCI-H322M cells; format: functional; procedure, shortened: as §3
RPMI-8226 = assay: Cytotoxicity against human RPMI8226 cells; format: functional; procedure, shortened: as §3
COLO 205 = assay: Cytotoxicity against human COLO205 cells; format: functional; procedure, shortened: as §3
HCC 2998 = assay: Cytotoxicity against human HCC2998 cells; format: functional; procedure, shortened: as §3
HCT-15 = assay: Cytotoxicity against human HCT15 cells; format: functional; procedure, shortened: as §3
HT-29 = assay: Cytotoxicity against human HT29 cells; format: functional; procedure, shortened: as §3
KM12 = assay: Cytotoxicity against human KM12 cells; format: functional; procedure, shortened: as §3
SNB-75 = assay: Cytotoxicity against human SNB75 cells; format: functional; procedure, shortened: as §3
UACC-257 = assay: Cytotoxicity against human UACC257 cells; format: functional; procedure, shortened: as §3
Fusarium proliferatum [23] = assay: Antimicrobial activity against Fusarium proliferatum at 30 uM after 48 hrs by microtiter assay; format: functional; procedure, shortened: as §4
Fusarium proliferatum [24] = assay: Antimicrobial activity against Fusarium proliferatum at 30 uM after 72 hrs by microtiter assay; format: functional; procedure, shortened: as §4
Fusarium proliferatum [25] = assay: Fungicidal activity against Fusarium proliferatum at 30 uM after 72 hrs by microtiter plate assay; format: functional, organism-based; procedure, shortened: as §2
Fusarium oxysporum [26] = assay: Fungistatic activity against Fusarium oxysporum at 30 uM after 72 hrs by microtiter plate assay; format: functional, organism-based; procedure, shortened: as §1

C/C=C1\NC(=O)[C@H](Cc2ccccc2)NC(=O)[C@@H](C(C)C)NC(=O)[C@@H]([C@@H](C)CC)NC(=O)[C@H](NC(=O)[C@H](NC(=O)[C@H](CCCN)NC(=O)[C@H]2CCCN2C(=O)[C@@H](NC(=O)[C@H](NC(=O)[C@H](NC(=O)[C@@H](NC(=O)CCCC(C)C)C(C)C)C(C)=O)C(C)C)C(C)C)[C@@H](C)CC)[C@@H](C)OC(=O)[C@H](C(C)C)NC1=O
Activity (Fusarium proliferatum [1]): Active | Activity (Fusarium solani [2]): Active | Activity (Fusarium oxysporum [3]): Active

C/C=C1\NC(=O)[C@H](Cc2ccccc2)NC(=O)[C@@H](C(C)C)NC(=O)[C@@H]([C@@H](C)CC)NC(=O)[C@H](NC(=O)[C@H](NC(=O)[C@H](CCCNCc2cccs2)NC(=O)[C@H]2CCCN2C(=O)[C@H](NC(=O)[C@@H](NC(=O)[C@@H](NC(=O)[C@H](NC(=O)CCCC(C)C)C(C)C)[C@@H](C)O)C(C)C)C(C)C)[C@@H](C)CC)[C@@H](C)OC(=O)[C@H](C(C)C)NC1=O
GI50 (SK-OV-3): 223 nM | TGI (SK-OV-3): 485 nM | GI50 (ACHN): 1320 nM | TGI (ACHN): 2370 nM | GI50 (PC-3): 228 nM | TGI (PC-3): 665 nM | GI50 (DU-145): 144 nM | TGI (DU-145): 292 nM | GI50 (T47D): 191 nM | TGI (T47D): 394 nM | GI50 (Hs-578T): 427 nM | TGI (Hs-578T): 2130 nM | inhibition at 0.3 µM (Fusarium proliferatum [4]): 0% | inhibition at 3 µM (Fusarium proliferatum [5]): 4.8% | inhibition at 3 µM (Fusarium proliferatum [6]): 0% | MFC (Aspergillus fumigatus): 20 µM (≈ 31.5 µg/mL) | MIC (Aspergillus fumigatus): 10 µM (≈ 15.7 µg/mL) | MFC (Cryptococcus neoformans): 10 µM (≈ 15.7 µg/mL) | MIC (Cryptococcus neoformans): 5 µM (≈ 7.87 µg/mL) | inhibition at 0.3 µM (Fusarium proliferatum [7]): 0% | MFC (Candida albicans): 20 µM (≈ 31.5 µg/mL) | MIC (Candida albicans): 10 µM (≈ 15.7 µg/mL) | MBC [8]: > 20 µM | MIC [8]: > 20 µM | IC90 (Leishmania donovani): 34 µg/mL (≈ 21.6 µM) | inhibition at 16 µg/mL [9]: 92% | MIC [10]: 15.5 µg/mL (≈ 9.85 µM) | inhibition at 0.3 µM (Fusarium oxysporum [11]): 0% | inhibition at 0.3 µM (Fusarium oxysporum [12]): 0% | inhibition at 0.3 µM (Fusarium solani [13]): 0% | inhibition at 0.3 µM (Fusarium solani [14]): 0% | inhibition at 3 µM (Fusarium oxysporum [15]): 13.7% | inhibition at 3 µM (Fusarium oxysporum [16]): 0% | inhibition at 3 µM (Fusarium solani [17]): 47% | inhibition at 3 µM (Fusarium solani [18]): 32.9% | inhibition at 30 µM (Fusarium oxysporum [19]): 98.8% | inhibition at 30 µM (Fusarium oxysporum [20]): 99.2% | inhibition at 30 µM (Fusarium solani [21]): 99% | inhibition at 30 µM (Fusarium solani [22]): 99.3% | GI50 (A549): 166 nM | GI50 (NCI-H322M): 167 nM | TGI (NCI-H322M): 304 nM | GI50 (RPMI-8226): 1270 nM | TGI (RPMI-8226): 2760 nM | GI50 (COLO 205): 243 nM | GI50 (HCC 2998): 255 nM | TGI (HCC 2998): 971 nM | GI50 (HCT-15): 416 nM | TGI (HCT-15): 1360 nM | GI50 (HT-29): 187 nM | GI50 (KM12): 1010 nM | TGI (KM12): 2190 nM | GI50 (SNB-75): 1010 nM | TGI (SNB-75): 2190 nM | GI50 (UACC-257): 1440 nM | TGI (UACC-257): 2820 nM | inhibition at 30 µM (Fusarium proliferatum [23]): 98.7% | inhibition at 30 µM (Fusarium proliferatum [24]): 99%

C/C=C1\NC(=O)[C@H](Cc2ccccc2)NC(=O)[C@@H](C(C)C)NC(=O)[C@@H]([C@@H](C)CC)NC(=O)[C@H](NC(=O)[C@H](NC(=O)[C@H](CCCNCc2ccncc2)NC(=O)[C@H]2CCCN2C(=O)[C@@H](NC(=O)[C@H](NC(=O)[C@H](NC(=O)[C@@H](NC(=O)CCCC(C)C)C(C)C)[C@H](C)O)C(C)C)C(C)C)[C@@H](C)CC)[C@@H](C)OC(=O)[C@H](C(C)C)NC1=O
Activity (Fusarium proliferatum [25]): Active | Activity (Fusarium solani [2]): Active | Activity (Fusarium oxysporum [26]): Active
